Assay results published in ChEMBL document CHEMBL1153726, “Synthesis and anticancer activity of sclerophytin-inspired hydroisobenzofurans” (Bioorg Med Chem Lett, 2009).
pIC50: −log10 of the molar value.

Test: Antitumor activity against human KB3 cells after 96 hrs by MTT assay
Format: functional, cell-based
Settings: KB3, 96 h
Procedure, shortened: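 Human KB-3 carcinoma cells exposed to increasing compound concentrations; viability read by MTT colorimetric assay after 96 h. Values are means of triplicate assays, expressed relative to untreated controls.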

Row | SMILES | pIC50
1 | C=C(C)[C@H]1CC=C(C)C2=CO[C@@H](c3ccco3)[C@@H]21 | 5.70
2 | C=C(C)[C@H]1CC=C(C)[C@@]2(O)[C@@H]1[C@H](c1ccccc1Br)O[C@@H]2C(=O)OC | 5.30
3 | C=C(C)[C@H]1CC=C(C)[C@@]2(O)[C@@H]1[C@H](c1cccc(Br)c1)O[C@@H]2C(=O)OCC | 5.52
4 | C=C(C)[C@H]1CC(=O)C(C)=C2[C@@H](C(=O)OCC)O[C@@H](c3cccc(Cl)c3Cl)[C@@H]21 | 5.30
